Data set [1] deals with MDA-MB-231. As to the kind of experiment: Inhibition of cell migration in human MDA-MB-231 cells at 10 uM […] by scratch wound healing assay relative to control. To be noted: MDA-MB-231, 22 h, in the assay text read “22 hrs” for “24 hrs”. The format is functional. Put shortly:
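MDA-MB-231 cells in DMEM + 10% FBS, 37 °C, 5% CO2; 1 × 10^5 cells/well grown to confluence, monolayer scratched with pipet tip, debris rinsed with FBS-free medium. Incubated 22 h at 37 °C in 10% FBS medium with compound (10, 5, 2, 1 μM). Wound areas imaged at 0 and 22 h and measured; cell toxicity judged visually. Colchicine positive control. Two independent experiments in triplicate, mean ± SD.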

In data set [2] the test system is MDA-MB-231. Put plainly: Inhibition of cell migration in human MDA-MB-231 cells at 1 uM incubated for 22 hrs by scratch wound healing assay relative to control. To be noted: MDA-MB-231, 22 h.
In data set [3] the test system is MDA-MB-231. As to the kind of experiment: Cytotoxicity against human MDA-MB-231 cells assessed as cell death after 24 hrs by MTS assay. The format is functional, cell-based. To be noted: MDA-MB-231, 24 h. Put shortly:
(§1)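 MDA-MB-231 cells in DMEM with 10% FBS at 37 °C, 5% CO2, seeded at 4 × 10^3 cells/well. After 24 h, seven concentrations (20−0.03 μM) were added in triplicate, with doxorubicin as control. After 24 h exposure, MTS was added for 4 h at 37 °C and absorbance read at 490 nm. Viability is relative to control wells; IC50 is from nonlinear regression. At least two independent experiments.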

For data set [4], the system named is MDA-MB-231. As to the kind of experiment: Cytotoxicity against human MDA-MB-231 cells assessed as cell detachment at 10 uM. Type of data set: cell-based. The conditions noted are these: mda-mb-231, 10 µM. Put shortly:
(§2)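 Toxicity was judged visually during the wound-healing assay. MDA-MB-231 monolayers were scratched, then incubated 22 h at 37 °C in medium with 10% FBS and compound at 10, 5, 2 or 1 μM. Cells were scored for detachment and for morphological change (volume reduction, membrane disintegration).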

Data set [5] concerns MDA-MB-231. As to the kind of experiment: Cytotoxicity against human MDA-MB-231 cells assessed as reduction in cell volume at 10 uM. The format is cell-based. The conditions noted are these: mda-mb-231, 10 µM. Put shortly: as §2
The subject of data set [6] is MDA-MB-231. Put plainly: Cytotoxicity against human MDA-MB-231 cells assessed as membrane disintegration at 10 uM. The conditions noted are these: mda-mb-231, 10 µM. Type of data set: cell-based. The method in brief:
as §2

Data set [7] concerns MDA-MB-231. Put plainly: Cytotoxicity against human MDA-MB-231 cells assessed as cell detachment at 2 to 5 uM. The conditions noted are these: mda-mb-231, 5 µM. The format is cell-based. The method in brief:
as §2

Data set [8] concerns MDA-MB-231. As to the kind of experiment: Cytotoxicity against human MDA-MB-231 cells assessed as reduction in cell volume at 2 to 5 uM. The conditions noted are these: mda-mb-231, 5 µM. Type of data set: cell-based. The method in brief:
as §2

Data set [9] has as its system MDA-MB-231. Put plainly: Cytotoxicity against human MDA-MB-231 cells assessed as membrane disintegration at 2 to 5 uM. Type of data set: cell-based. The conditions noted are these: mda-mb-231, 5 µM. The method in brief:
as §2

Data set [10] relates to MDA-MB-231. Put plainly: Cytotoxicity against human MDA-MB-231 cells assessed as cell death at 20 uM after 24 hrs by MTS assay relative to control. The format is functional. Put shortly: as §1
Data set [11] has as its system MDA-MB-231. Put plainly: Inhibition of cell migration in human MDA-MB-231 cells at 2 uM incubated for […] by scratch wound healing assay relative to control. The format is functional. The method in brief:
(§3)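 MDA-MB-231 cells were seeded at 1 × 10^5 cells/well and grown to a confluent monolayer, then scratched with a pipet tip. Debris was rinsed with FBS-free medium. Cells were incubated 22 h at 37 °C in 10% FBS medium with compound (10, 5, 2, 1 μM), with colchicine as positive control. Wound areas were imaged at 0 and 22 h and measured. Two independent experiments in triplicate, reported as mean ± SD.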

For data set [12], the system named is MDA-MB-231. Put plainly: Inhibition of cell migration in human MDA-MB-231 cells at 5 uM incubated for […] by scratch wound healing assay relative to control. The format is functional. The method in brief:
as §3

The structures appear in SMILES notation. Where a SMILES comes first, the peptide text is derived from it. Bridges are numbered along the chain shown (N, C = ends).

As for `COc1cc2c(c(OC)c1OC)-c1ccc(OC)c(=O)cc1[C@@H](NC(C)=O)CC2` [COLCHICINE], at 10 µM the inhibition with MDA-MB-231 [1] was 85%. The same compound had an inhibition at 1 µM with MDA-MB-231 [2] of 75%.
On to `COc1cccc2c1C(=O)c1c(O)c3c(c(O)c1C2=O)C[C@@](O)(C(=O)CO)C[C@@H]3O[C@H]1C[C@H](N)[C@H](O)[C@H](C)O1` [DOXORUBICIN], for which, in the data set with MDA-MB-231 [3], the 50% inhibitory concentration (IC50) is 900 nM.
As to `CC[C@H](C)[C@@H]1NC(=O)[C@H](C)NC(=O)[C@H](CO)NC(=O)[C@H](CO)NC(=O)[C@H]([C@@H](C)CC)NC(=O)[C@@H]2CSSC[C@@H]3NC(=O)[C@H](C(C)C)NC(=O)[C@H](CCCN)NC(=O)[C@H](CC(N)=O)NC(=O)[C@H](CCCN)NC(=O)[C@@H]4CSSC[C@H](NC(=O)[C@H](CO)NC(=O)[C@H](CCC(=O)O)NC(=O)CNC(=O)[C@H](CSSC[C@H](NC(=O)CNC1=O)C(=O)N[C@@H](CO)C(=O)N4)NC(=O)[C@@H]1CCCN1C(=O)[C@H]([C@@H](C)CC)NC(=O)CNC[C@@H](C(N)=O)NC(=O)[C@H](CCCN)NC(=O)[C@H](Cc1ccc(O)cc1)NC3=O)C(=O)N[C@@H](C(C)C)C(=O)N[C@@H](Cc1c[nH]c3ccccc13)C(=O)N[C@@H]([C@@H](C)CC)C(=O)N1CCC[C@H]1C(=O)N2` [listing 1 of 2 here], the IC50 in the data set on MDA-MB-231 [3] was 9800 nM. Also, the Activity result in the data set on MDA-MB-231 [4], in the data set on MDA-MB-231 [5] and in the data set with MDA-MB-231 [6] was “Toxic” each time.
`CC[C@H](C)[C@@H]1NC(=O)[C@H](C)NC(=O)[C@H]([C@@H](C)O)NC(=O)[C@H]([C@@H](C)CC)NC(=O)[C@H]([C@@H](C)O)NC(=O)[C@@H]2CSSC[C@@H]3NC(=O)[C@H](C(C)C)NC(=O)[C@H](CCCNC(=N)N)NC(=O)[C@H](CC(=O)O)NC(=O)[C@H](CCCNC(=N)N)NC(=O)[C@@H]4CSSC[C@H](NC(=O)[C@H](CO)NC(=O)[C@H](CCC(=O)O)NC(=O)[C@H](C)NC(=O)[C@H](CSSC[C@H](NC(=O)CNC(=O)[C@H](CC(C)C)NC1=O)C(=O)N[C@@H](CO)C(=O)N4)NC(=O)[C@@H]1CCCN1C(=O)[C@H](CC(C)C)NC(=O)CNC(=O)[C@H](CC(=O)O)NC(=O)[C@H](Cc1ccc(O)cc1)NC3=O)C(=O)N[C@@H](C(C)C)C(=O)N[C@@H](Cc1ccccc1)C(=O)N[C@@H]([C@@H](C)CC)C(=O)N1CCC[C@H]1C(=O)N2` (cyclo(AESCVFIPCTITAILGCSCRDRVCYDGLPC); disulfide 4-19, 9-24, 17-30) [listing 1 of 2 here]: the 50% inhibitory concentration (IC50) in the data set with MDA-MB-231 [3] amounted to 1800 nM. Further, the Activity entry with MDA-MB-231 [7], in the data set on MDA-MB-231 [8], in the data set with MDA-MB-231 [9], with MDA-MB-231 [4], in the data set on MDA-MB-231 [5] and with MDA-MB-231 [6] was “Toxic” in each case.
In the case of `CC[C@H](C)[C@@H]1NC(=O)[C@H](C)NC(=O)[C@H]([C@@H](C)O)NC(=O)[C@H]([C@@H](C)CC)NC(=O)[C@H]([C@@H](C)O)NC(=O)[C@@H]2CSSC[C@@H]3NC(=O)[C@H](C(C)C)NC(=O)[C@H](CCCNC(=N)N)NC(=O)[C@H](CC(=O)O)NC(=O)[C@H](CCCNC(=N)N)NC(=O)[C@@H]4CSSC[C@H](NC(=O)[C@H](CO)NC(=O)[C@H](CCC(=O)O)NC(=O)[C@H](C)NC(=O)[C@H](CSSC[C@H](NC(=O)CNC(=O)[C@H](CC(C)C)NC1=O)C(=O)N[C@@H](CO)C(=O)N4)NC(=O)[C@@H]1CCCN1C(=O)[C@H](CC(C)C)NC(=O)CNC(=O)[C@H](CC(=O)O)NC(=O)[C@H](Cc1ccc(O)cc1)NC3=O)C(=O)N[C@@H](C(C)C)C(=O)N[C@@H](Cc1ccccc1)C(=O)N[C@@H]([C@@H](C)CC)C(=O)N1CCC[C@H]1C(=O)N2` (cyclo(AESCVFIPCTITAILGCSCRDRVCYDGLPC); disulfide 4-19, 9-24, 17-30) [listing 2 of 2 here], the Activity in the data set on MDA-MB-231 [10] is more than 80%. The same compound returned an inhibition at 1 µM in the data set on MDA-MB-231 [2] of 0%.
For `CC[C@H](C)[C@@H]1NC(=O)[C@H](C)NC(=O)[C@H]([C@@H](C)O)NC(=O)[C@H](C(C)C)NC(=O)[C@@H]2CSSC[C@@H]3NC(=O)[C@H](C(C)C)NC(=O)[C@H](CCCNC(=N)N)NC(=O)[C@H](CC(=O)O)NC(=O)[C@H](CCCN)NC(=O)[C@@H]4CSSC[C@H](NC(=O)[C@H](CO)NC(=O)[C@H](CCC(=O)O)NC(=O)[C@H](C)NC(=O)[C@H](CSSC[C@H](NC(=O)CNC(=O)[C@H](CC(C)C)NC1=O)C(=O)N[C@@H](CO)C(=O)N4)NC(=O)[C@@H]1CCCN1C(=O)[C@H]([C@@H](C)CC)NC(=O)CNC(=O)[C@H](CC(N)=O)NC(=O)[C@H](Cc1ccc(O)cc1)NC3=O)C(=O)N[C@@H](C(C)C)C(=O)N[C@@H](Cc1ccccc1)C(=O)N[C@@H]([C@@H](C)CC)C(=O)N1CCC[C@H]1C(=O)N2` [listing 1 of 2 here], the Activity in the data set on MDA-MB-231 [10] is reported as more than 80%. This compound returned an inhibition at 1 µM with MDA-MB-231 [2] of 0%.
For the compound `CC[C@H](C)[C@@H]1NC(=O)[C@H](C)NC(=O)[C@H]([C@@H](C)O)NC(=O)[C@H](C(C)C)NC(=O)[C@@H]2CSSC[C@@H]3NC(=O)[C@H](C(C)C)NC(=O)[C@H](CCCNC(=N)N)NC(=O)[C@H](CC(=O)O)NC(=O)[C@H](CCCN)NC(=O)[C@@H]4CSSC[C@H](NC(=O)[C@H](CO)NC(=O)[C@H](CCC(=O)O)NC(=O)[C@H](C)NC(=O)[C@H](CSSC[C@H](NC(=O)CNC(=O)[C@H](CC(C)C)NC1=O)C(=O)N[C@@H](CO)C(=O)N4)NC(=O)[C@@H]1CCCN1C(=O)[C@H]([C@@H](C)CC)NC(=O)CNC(=O)[C@H](CC(N)=O)NC(=O)[C@H](Cc1ccc(O)cc1)NC3=O)C(=O)N[C@@H](C(C)C)C(=O)N[C@@H](Cc1ccccc1)C(=O)N[C@@H]([C@@H](C)CC)C(=O)N1CCC[C@H]1C(=O)N2` [listing 2 of 2 here], the half-inhibitory concentration (IC50) in the data set with MDA-MB-231 [3] was determined as 2700 nM. The Activity entry in the data set on MDA-MB-231 [7], with MDA-MB-231 [8], with MDA-MB-231 [9], in the data set on MDA-MB-231 [4], in the data set on MDA-MB-231 [5] and in the data set on MDA-MB-231 [6] was “Toxic” each time.
As to `CC[C@H](C)[C@@H]1NC(=O)[C@H](C)NC(=O)[C@H](CO)NC(=O)[C@H](CO)NC(=O)[C@H]([C@@H](C)CC)NC(=O)[C@@H]2CSSC[C@@H]3NC(=O)[C@H](C(C)C)NC(=O)[C@H](CCCN)NC(=O)[C@H](CC(N)=O)NC(=O)[C@H](CCCN)NC(=O)[C@@H]4CSSC[C@H](NC(=O)[C@H](CO)NC(=O)[C@H](CCC(=O)O)NC(=O)CNC(=O)[C@H](CSSC[C@H](NC(=O)CNC1=O)C(=O)N[C@@H](CO)C(=O)N4)NC(=O)[C@@H]1CCCN1C(=O)[C@H]([C@@H](C)CC)NC(=O)CNC[C@@H](C(N)=O)NC(=O)[C@H](CCCN)NC(=O)[C@H](Cc1ccc(O)cc1)NC3=O)C(=O)N[C@@H](C(C)C)C(=O)N[C@@H](Cc1c[nH]c3ccccc13)C(=O)N[C@@H]([C@@H](C)CC)C(=O)N1CCC[C@H]1C(=O)N2` [listing 2 of 2 here], in the data set on MDA-MB-231 [10], the Activity is reported as more than 80%. In the data set with MDA-MB-231 [11], this compound came in with an inhibition at 2 µM of 50%. Moreover, testing at 5 µM with MDA-MB-231 [12] gave an inhibition of 60%. In addition, the inhibition at 1 µM in the data set on MDA-MB-231 [2] worked out at 15%.
